Legend:
[1] = AUC infinity in Beagle dog at 0.5 mg/kg, iv administered as bolus dose by HPLC-based liquid scintillation counting analysis; type: ADME, organism-based, Canis lupus familiaris; parameters: time infinity, dose 0.5 mg/kg, route intravenous; conditions: plasma
Outline: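 Male beagles (7.4–10.0 kg) got a single IV injection of [14C]M-III in saline (2.5 mg/ml), 0.5 mg–1.0 MBq/kg. Cephalic-vein blood was taken from 5 min to 168 h and spun for heparinized plasma. Plasma was deproteinized with acetonitrile, run on reverse-phase HPLC and collected as 1-min fractions counted by LSC. AUCinf = AUClast + Clast/kel; n = 3.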

[2] = Elimination rate constant in Beagle dog at 0.5 mg/kg, iv administered as bolus dose by HPLC-based liquid scintillation counting analysis; type: ADME, organism-based, Canis lupus familiaris; parameters: dose 0.5 mg/kg, route intravenous; conditions: in vivo
Outline: (§1)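 [14C]M-III in saline given as a single iv bolus at 0.5 mg/kg to male rats (tail-vein blood, 5 min–24 h) or male beagle dogs (cephalic-vein blood, 5 min–168 h). Heparinized plasma counted for radioactivity; M-III quantified by HPLC with fraction collection and liquid scintillation counting. C5 min read directly; terminal t1/2 by linear regression, kel = ln2/t1/2, Vd = dose/back-extrapolated C0, CLtot = dose/AUCinf. Mean ± S.D., n = 3.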

[3] = Elimination rate constant in Crj:CD(SD)IGS rat at 0.5 mg/kg, iv administered as bolus dose by HPLC-based liquid scintillation counting analysis; type: ADME, organism-based; parameters: dose 0.5 mg/kg, route intravenous; conditions: in vivo; outline: as §1
[4] = Total body clearance in Beagle dog at 0.5 mg/kg, iv administered as bolus dose by HPLC-based liquid scintillation counting analysis; type: ADME, organism-based, Canis lupus familiaris; parameters: dose 0.5 mg/kg, route intravenous; conditions: in vivo; outline: as §1
[5] = Ratio of drug level in kidney medulla to plasma in Beagle dog at 0.5 mg/kg, iv administered as bolus dose by HPLC-based liquid scintillation counting analysis; type: ADME, organism-based, Canis lupus familiaris; parameters: dose 0.5 mg/kg, route intravenous
Outline: (§2)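 Rats received [14C]M-III in saline by continuous jugular-vein infusion for 4 h (0.5 mg/rat/h per methods; 0.25 mg/h in legend), then aortic blood and kidneys were collected. Dogs received a 0.5 mg/kg iv bolus, with blood and kidneys (cortex and medulla separated) collected at 24 h. 14C was measured in tissue homogenates and plasma as a tissue/plasma ratio. Rat n = 3, dog n = 2.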

Plasma [6] = experiment: Plasma concentration in Crj:CD(SD)IGS rat at 0.125 mg/hr, iv administered as continuous infusion by HPLC based liquid scintillation counting analysis; type: ADME, organism-based; conditions: in vivo
Outline: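 Rats were continuously infused iv with [14C]M-III at 0.125 mg/rat/h, plus probenecid (4.7, 9.4, 18.6 mg/rat/h) or vehicle. Femoral-artery blood was taken at 0.5, 1, 2, 3 and 4 h, with terminal aortic blood at 5 h. Plasma radioactivity was measured, with probenecid quantified by HPLC-UV at 240 nm against spiked-plasma calibration from 0.1 to 100 µg/ml.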

[7] = In vivo plasma protein binding in Crj:CD(SD)IGS rat at 0.125 mg/hr, iv administered as continuous infusion by ultrafiltration method in presence of 16 mg/hr/kg probenecid; type: ADME, organism-based; conditions: with probenecid 16 mg/hr/kg, read-out: PPB (converted)
Outline: (§3)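 Rats received a continuous iv infusion of [14C]M-III at 0.125 mg/rat/h, with probenecid co-infused at 16, 31 or 62 mg/h/kg or vehicle alone, for 5 h. Arterial plasma was sampled during infusion. CLtot = infusion rate / steady-state plasma M-III (120–180 min). Unbound fraction was measured by ultrafiltration of 5-h plasma (10,000 MWCO, 1500g, 37°C, 10 min). CLint = CLtot / unbound ratio.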

[8] = Drug recovery in Crj:CD(SD)IGS rat urine at 0.5 mg/kg, iv administered as bolus dose measured from 0 to 24 hrs by HPLC analysis; type: ADME, organism-based; parameters: dose 0.5 mg/kg, route intravenous; conditions: read-out: Drug recovery
Outline: (§4)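 After a 0.5 mg/kg iv bolus of [14C]M-III, urine was collected 0–24 h (rat) or 0–168 h (dog) and injected directly onto HPLC with fraction collection and scintillation counting. M-III in urine was derived from the urinary 14C excretion ratio and the [14C]M-III composition. CLrenal = urinary M-III amount / AUC0–24 h (rat) or AUC0–168 h (dog). Unbound CLrenal = CLrenal / free fraction.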

Canis familiaris = experiment: Unbound renal clearance in Beagle dog at 0.5 mg/kg, iv administered as bolus dose measured from 0 to 168 hrs by HPLC-based liquid scintillation counting analysis; type: ADME, organism-based, Canis lupus familiaris, Kidney; parameters: dose 0.5 mg/kg, route intravenous; conditions: in vivo; outline: as §4
[9] = Drug excretion in Crj:CD(SD)IGS rat urine assessed as excretion ratio of [14C] at 0.5 mg/kg, iv administered as bolus dose measured from 0 to 24 hrs by HPLC-based liquid scintillation counting analysis; type: ADME, organism-based; parameters: dose 0.5 mg/kg, route intravenous; conditions: in vivo
Outline: (§5)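 Male rats in metabolic cages with urine/feces separator, or beagle dogs, after a 0.5 mg/kg iv bolus of [14C]M-III in saline. Radioactivity in urine and feces collected 0–24 h (rats) or 0–168 h (dogs) was counted and expressed as percent of dose. Mean ± S.D., n = 3.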

[10] = In vitro plasma protein binding in dog at 0.5 ug/ml by ultrafiltration method; type: ADME, cell-free, Canis lupus familiaris; conditions: read-out: PPB (converted)
Outline: (§6)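 [14C]M-III in saline was added to rat or dog plasma at final 0.5, 5 and 50 µg/ml. Plasma was ultrafiltered by centrifugation at 1500g and 37°C for 10 min, and 14C was measured in plasma and filtrate. Mean ± S.D., n = 3.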

[11] = Drug excretion in Beagle dog feces assessed as excretion ratio of [14C] at 0.5 mg/kg, iv administered as bolus dose measured from 0 to 168 hrs by HPLC-based liquid scintillation counting analysis; type: ADME, organism-based, Canis lupus familiaris; parameters: dose 0.5 mg/kg, route intravenous; conditions: in vivo; outline: as §5
[12] = Ratio of drug level in kidney cortex to plasma in Beagle dog at 0.5 mg/kg, iv administered as bolus dose by HPLC-based liquid scintillation counting analysis; type: ADME, organism-based, Canis lupus familiaris; parameters: dose 0.5 mg/kg, route intravenous; outline: as §2
Plasma [13] = experiment: Plasma concentration in Beagle dog at 0.5 mg/kg, iv administered as bolus dose by HPLC based liquid scintillation counting analysis; type: ADME, organism-based, Canis lupus familiaris; parameters: dose 0.5 mg/kg, route intravenous; conditions: in vivo
[14] = Drug uptake in Crj:CD(SD)IGS rat plasma at 0.5 mg/kg, iv administered as bolus dose after 5 mins by HPLC-based liquid scintillation counting analysis; type: ADME, organism-based; parameters: dose 0.5 mg/kg, route intravenous; outline: as §1
[15] = Total body clearance in Crj:CD(SD)IGS rat at 0.125 mg/hr, iv administered as continuous infusion by HPLC based liquid scintillation counting analysis in presence of 31 mg/hr/kg probenecid; type: ADME, organism-based; conditions: in vivo, with probenecid 31 mg/hr/kg; outline: as §3
[16] = In vitro plasma protein binding in dog at 50 ug/ml by ultrafiltration method; type: ADME, cell-free, Canis lupus familiaris; conditions: read-out: PPB (converted); outline: as §6
Rattus norvegicus = experiment: Unbound renal clearance in Crj:CD(SD)IGS rat at 0.5 mg/kg, iv administered as bolus dose measured from 0 to 24 hrs by HPLC-based liquid scintillation counting analysis; type: ADME, organism-based, Kidney; parameters: dose 0.5 mg/kg, route intravenous; conditions: in vivo
Outline: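 Male Crj:CD(SD)IGS rats received [14C]M-III in saline as an IV bolus at 0.5 mg–2.6 MBq/kg. Urine was collected in metabolic cages over 0–24 h. M-III in urine was taken as total urinary 14C times the M-III fraction, measured by direct HPLC, 1-min fraction collection and scintillation counting. CLrenal = urinary M-III / AUC. Unbound CLrenal = CLrenal / free fraction, from in vivo ultrafiltration binding. n = 3.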

[17] = Renal clearance in Beagle dog at 0.5 mg/kg, iv administered as bolus dose measured from 0 to 168 hrs by HPLC-based liquid scintillation counting analysis; type: ADME, organism-based, Canis lupus familiaris, Kidney; parameters: dose 0.5 mg/kg, route intravenous; conditions: in vivo; outline: as §4

SMILES: N[14c]1[14cH][14cH][14c](OS(=O)(=O)O)[14cH][14c]1Cl
- AUC(0-inf) [1]: 596 µg·h/mL
- k el [2]: 1.68e-06 s⁻¹
- k el [3]: 5.11e-05 s⁻¹
- clearance [4]: 0.884 mL/h/kg
- Kp [5]: 0.2
- Cp (Plasma [6]): 600 ng/mL
- fraction unbound [7]: 0.078
- dose excreted [8]: 76.9%
- CL free (Canis familiaris): 3.51 mL/h/kg
- Drug excretion [9]: 84.7%
- fraction unbound at 0.5 ug/ml [10]: 0.098
- Drug excretion [11]: 7.7%
- Kp [12]: 0.1
- Cp (Plasma [13]): 2500 ng/mL
- concentration at 5 min [14]: 2290 ng/mL
- clearance [15]: 141 mL/h/kg
- fraction unbound at 50 ug/ml [16]: 0.154
- CL free (Rattus norvegicus): 5778 mL/h/kg
- CL renal [17]: 0.281 mL/h/kg
